According to ChEMBL document CHEMBL4819071, “Design, synthesis and in-vitro evaluation of fluorinated triazoles as multi-target directed ligands for Alzheimer disease” (Bioorg Med Chem Lett, 2021):
Each block holds one compound with its values, some of them ahead of it. The source made the active and inactive calls. The rule behind the calls is not given here.

Experiments:
PC-12 [1] = assay: (§1) Cytotoxicity against rat PC-12 cells assessed as cell viability at 40 uM measured after 24 hrs by Alamar blue assay relative to control; type: cell-based; details: pc-12, 24 h, 40 µM
In short: (§2)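 PC-12 neuronal cells incubated 24 h with compound at 40 µM. Viability read with Alamar Blue and expressed as percent of untreated cells.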

[2] = Metal chelating activity assessed as Zn2+-compound complex formation at incremental dose of compound incubated for 30 mins by UV-visible spectrophotometry
[3] = molecular target: T1, Amyloid-beta precursor protein (Homo sapiens, UniProt P05067); assay: Inhibition of amyloid beta (1 to 42 ) (unknown origin) self aggregation measured after 24 hrs by thioflavin-T fluorescence method
[4] = molecular target: T1, Amyloid-beta precursor protein; assay: Inhibition of amyloid beta (1 to 42 ) (unknown origin) self aggregation at 40 uM measured after 24 hrs in presence of copper ion by thioflavin-T fluorescence method
In short: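 Aβ42 (10 µM) incubated with Cu2+ (10 µM) and compound for 24 h at 37 °C with shaking at 180 rpm. Percent fibril formation determined by Thioflavin T. Compared against Aβ42 alone and Aβ42 + Cu2+ by Dunnett test. n = 3.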

[5] = molecular target: T1, Amyloid-beta precursor protein; assay: Inhibition of amyloid beta (1 to 42 ) (unknown origin) self aggregation at 40 uM after 24 hrs by thioflavin-T fluorescence method
In short: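 Aβ42 (10 µM) incubated with compound (40 µM) for 24 h at 37 °C. Fibril formation quantified by Thioflavin T and given as percent of Aβ42 left to fibrillate alone. n = 3, Dunnett test.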

[6] = Metal chelating activity assessed as Zn2+-compound complex formation by measuring hyperchromic shift at 50 uM incubated for 30 mins by UV-visible spectrophotometry
PC-12 [7] = assay: Anti-inflammatory activity in rat PC-12 cells assessed as decrease in LPS-stimulated ROS accumulation at 40 uM measured after 24 hrs by DCFH-DA staining based FACS […] assay; type: functional, cell-based
In short: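 PC-12 cells inflamed with LPS (10 µg/mL), then treated with compound at 40 µM for 24 h. ROS measured by DCFDA flow cytometry. Cells gated on FSC/SSC, singlets selected (FSC area vs height), and dead cells excluded by propidium iodide. The percentage of DCFDA ROS-high live cells was taken from the FL1 vs FSC dot plot quadrant. n = 3.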

[8] = Metal chelating activity assessed as Cu2+-compound complex formation at compound:Cu2+ concentration ratio of 1:1 to 1:6 incubated for 30 mins by UV-visible spectrophotometry
In short: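 Compound titrated with Cu2+ at compound:Cu ratios 1:1 to 1:6 in HEPES buffer at room temperature. UV–vis spectra recorded over about 240–320 nm. Absorbance plotted against ratio and fitted linearly.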

[9] = as §1; type: cell-based; details: PC-12 cells, read-out: Activity; in short: as §2
[10] = Metal chelating activity assessed as Cu2+-compound complex formation by measuring hyperchromic shift at 50 uM incubated for 30 mins by UV-visible spectrophotometry
[11] = Metal chelating activity assessed as Fe3+-compound complex formation by measuring hyperchromic shift at 50 uM incubated for 30 mins by UV-visible spectrophotometry
[12] = Metal chelating activity assessed as Fe3+-compound complex formation at compound:Fe3+ concentration ratio of 1:1 to 1:5 incubated for 30 mins by UV-visible spectrophotometry
In short: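 Compound combined with Fe3+ at compound:Fe ratios 1:1, 1:3 and 1:5 in HEPES buffer at room temperature. UV–vis spectra recorded over about 250–350 nm.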

T1 sequence (P05067 whole entry): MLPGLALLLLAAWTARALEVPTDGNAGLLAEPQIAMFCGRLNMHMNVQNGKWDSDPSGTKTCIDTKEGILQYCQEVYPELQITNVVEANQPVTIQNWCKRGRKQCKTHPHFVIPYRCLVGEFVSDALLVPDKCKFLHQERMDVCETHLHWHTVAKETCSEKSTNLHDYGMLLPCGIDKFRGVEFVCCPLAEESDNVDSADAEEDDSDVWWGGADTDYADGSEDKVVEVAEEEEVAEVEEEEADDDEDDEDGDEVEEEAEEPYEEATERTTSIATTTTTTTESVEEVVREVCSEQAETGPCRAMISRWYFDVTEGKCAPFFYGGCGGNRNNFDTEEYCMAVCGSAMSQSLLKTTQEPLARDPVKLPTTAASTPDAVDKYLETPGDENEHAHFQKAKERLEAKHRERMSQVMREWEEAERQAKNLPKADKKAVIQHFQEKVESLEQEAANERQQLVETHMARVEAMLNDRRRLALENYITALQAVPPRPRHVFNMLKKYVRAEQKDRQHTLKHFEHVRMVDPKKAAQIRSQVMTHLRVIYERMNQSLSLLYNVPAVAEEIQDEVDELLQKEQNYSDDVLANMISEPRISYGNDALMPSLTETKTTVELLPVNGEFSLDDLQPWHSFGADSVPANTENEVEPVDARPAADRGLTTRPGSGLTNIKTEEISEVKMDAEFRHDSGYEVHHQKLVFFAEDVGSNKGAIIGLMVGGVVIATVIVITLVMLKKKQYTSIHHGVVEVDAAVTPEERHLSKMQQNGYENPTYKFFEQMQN

SMILES: O=C(Nc1ccc(C(O)(C(F)(F)F)C(F)(F)F)cc1)c1cn(-c2ccccc2)nn1
- Activity (PC-12 [1]): Toxic

SMILES: OC(c1ccc(NCc2cn(-c3ccccc3)nn2)cc1)(C(F)(F)F)C(F)(F)F
- Activity (PC-12 [1]): Toxic

SMILES: COc1ccc(-n2cc(CNc3ccc(C(O)(C(F)(F)F)C(F)(F)F)cc3)nn2)cc1OC
- inhibition [4]: < 50%
- inhibition [5]: Active
- viability at 24 h, 40 µM [9]: > 60%

Now from value to compound, other results behind:

- Activity [2]: Active
- IC50 [3]: 4.6 µM
- inhibition [4]: < 50%
- inhibition [5]: Active
- Activity [6]: Active
- Activity [8]: Active
- Activity [10]: Active
- Activity [11]: Active
- Activity [12]: Active
SMILES: Cc1ccc(-n2cc(C(=O)Nc3ccc(C(O)(C(F)(F)F)C(F)(F)F)cc3)nn2)cc1C
- Activity (PC-12 [7]): Active
- viability at 24 h, 40 µM [9]: > 60%

- inhibition [5]: inactive
SMILES: Cc1ccc(-n2cc(CNc3ccc(C(O)(C(F)(F)F)C(F)(F)F)cc3)nn2)cc1C
- viability at 24 h, 40 µM [9]: > 60%

- inhibition [5]: inactive
SMILES: O=C(Nc1ccccc1)c1cn(-c2ccc(C(O)(C(F)(F)F)C(F)(F)F)cc2)nn1
- viability at 24 h, 40 µM [9]: > 60%

- inhibition [5]: Active
SMILES: Cc1ccc(NC(=O)c2cn(-c3ccc(C(O)(C(F)(F)F)C(F)(F)F)cc3)nn2)cc1C
- viability at 24 h, 40 µM [9]: > 60%
